Results as given in ChEMBL document CHEMBL1649139, “A novel gene, erm(41), confers inducible macrolide resistance to clinical isolates of Mycobacterium abscessus but is absent from Mycobacterium chelonae” (2009).
Values after ≈ are worked out from the molar mass of the structure shown.

What was measured:
Type in all cases: functional
[1] = system: Mycobacteroides abscessus; assay: Antimicrobial activity against Mycobacterium abscessus isolate MC1028 at day 5 by broth microdilution method; details: isolate MC1028, 120 h
In short: (§1)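 Clarithromycin MIC by CLSI-conforming broth microdilution. Before testing, cultures were preincubated for 3 days, either in medium alone or in clarithromycin or erythromycin (tested range 0.01–1 μg/ml). Preincubation ran for at least two generations, judged by turbidity increase. Plates were read on day 3 and on extended incubation at days 5 to 14.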

[2] = system: Mycobacteroides abscessus; assay: Antimicrobial activity against Mycobacterium abscessus isolate MC879-2 at day 3 by broth microdilution method; details: isolate MC879-2, 72 h
[3] = system: Mycobacteroides abscessus; assay: Antimicrobial activity against Mycobacterium abscessus isolate MC720 at day 9 preincubated with 0.1 ug/ml erythromycin for 3 days by broth microdilution method
In short: (§2)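 Clarithromycin MIC by broth microdilution following CLSI guidelines. Before testing, organisms were preincubated for 3 days in medium alone or in clarithromycin or erythromycin (0.01–1 μg/ml), long enough for at least two generations judged by turbidity increase. MICs were read on day 3 and again on extended incubation out to day 14.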

[4] = system: Mycolicibacterium smegmatis; assay: Antimicrobial activity against Mycobacterium smegmatis transformed with erm allele Mycobacterium abscessus isolate MAB30 by broth microdilution method
[5] = system: Mycobacteroides abscessus; assay: Antimicrobial activity against Mycobacterium abscessus isolate MC1082 at day 14 by broth microdilution method; details: isolate MC1082, 336 h; in short: as §1
[6] = system: Mycobacteroides abscessus; assay: Antimicrobial activity against Mycobacterium abscessus isolate MAB30 at day 14 preincubated with 0.1 ug/ml erythromycin for 3 days by broth microdilution method; in short: as §1
[7] = system: Mycobacteroides abscessus; assay: Antimicrobial activity against Mycobacterium abscessus isolate MC723 at day 7 preincubated with 0.1 ug/ml erythromycin for 3 days by broth microdilution method; in short: as §2
[8] = system: Mycobacteroides abscessus; assay: Antimicrobial activity against Mycobacterium abscessus isolate MC719 at day 9 preincubated with 0.1 ug/ml erythromycin for 3 days by broth microdilution method; in short: as §2
[9] = system: Mycobacteroides abscessus; assay: Antimicrobial activity against Mycobacterium abscessus isolate MC1082 at day 7 preincubated with 0.1 ug/ml erythromycin for 3 days by broth microdilution method; in short: as §1
[10] = system: Mycobacteroides abscessus; assay: Antimicrobial activity against Mycobacterium abscessus isolate MC958 at day 5 by broth microdilution method; details: isolate MC958, 120 h
In short: (§3)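 Clarithromycin MIC by broth microdilution following CLSI guidelines. Organisms were preincubated […], for 3 days before the assay. This allowed at least two generations, judged by the rise in turbidity. The MIC was read at the stated day, with incubation extended from day 3 to as long as 14 days.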

[11] = system: Mycobacteroides abscessus; assay: Antimicrobial activity against Mycobacterium abscessus isolate MC1082 at day 14 preincubated with 0.1 ug/ml erythromycin for 3 days by broth microdilution method; in short: as §1
[12] = system: Mycolicibacterium smegmatis; assay: Antimicrobial activity against Mycobacterium smegmatis transformed with erm allele Mycobacterium abscessus isolate MC1028 preincubated with 2 ug/ml erythromycin for 20 to 24 hrs by broth microdilution method
[13] = system: Mycobacteroides abscessus; assay: Antimicrobial activity against Mycobacterium abscessus isolate MC720 at day 3 preincubated with 0.1 ug/ml for 3 days by broth microdilution method; in short: as §2
[14] = system: Mycobacteroides abscessus; assay: Antimicrobial activity against Mycobacterium abscessus isolate MC724 at day 7 preincubated with 0.1 ug/ml erythromycin for 3 days by broth microdilution method
In short: (§4)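 To test inducible resistance, cultures were preincubated for 3 days in clarithromycin or erythromycin, within 0.01–1 μg/ml. The period was set so cultures passed at least two generations, judged by turbidity increase. Clarithromycin MIC was then determined by CLSI-conforming broth microdilution and read on the stated day, from day 3 up to 14.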

[15] = system: Mycobacteroides abscessus; assay: Antimicrobial activity against Mycobacterium abscessus isolate MC723 at day 9 preincubated with 0.1 ug/ml erythromycin for 3 days by broth microdilution method; in short: as §2
[16] = system: Mycobacteroides abscessus; assay: Antimicrobial activity against Mycobacterium abscessus isolate MC1028 at day 3 by broth microdilution method; details: isolate MC1028, 72 h; in short: as §1
[17] = system: Mycobacteroides abscessus; assay: Antimicrobial activity against Mycobacterium abscessus isolate MC724 at day 3 by broth microdilution method; details: isolate MC724, 72 h; in short: as §3
[18] = system: Mycobacteroides abscessus; assay: Antimicrobial activity against Mycobacterium abscessus isolate MC879 at day 9 by broth microdilution method; details: isolate MC879, 216 h; in short: as §3
[19] = system: Mycobacteroides abscessus; assay: Antimicrobial activity against Mycobacterium abscessus isolate MC1448 at day 7 preincubated with 0.1 ug/ml erythromycin for 3 days by broth microdilution method; in short: as §2
[20] = system: Mycobacteroides abscessus; assay: Antimicrobial activity against Mycobacterium abscessus isolate MC724 at day 14 preincubated with 0.1 ug/ml for 3 days by broth microdilution method; in short: as §2
[21] = system: Mycobacteroides abscessus; assay: Antimicrobial activity against Mycobacterium abscessus isolate MC879 at day 7 by broth microdilution method; details: isolate MC879, 168 h; in short: as §3
[22] = system: Mycobacteroides abscessus; assay: Antimicrobial activity against Mycobacterium abscessus isolate MC1448 at day 14 by broth microdilution method; details: isolate MC1448, 336 h; in short: as §1
[23] = system: Mycobacteroides abscessus; assay: Antimicrobial activity against Mycobacterium abscessus isolate MC719 at day 14 preincubated with 0.1 ug/ml erythromycin for 3 days by broth microdilution method; in short: as §2
[24] = system: Mycobacteroides abscessus; assay: Antimicrobial activity against Mycobacterium abscessus isolate MAB30 at day 9 by broth microdilution method; details: isolate MAB30, 216 h; in short: as §1
[25] = system: Mycobacteroides abscessus; assay: Antimicrobial activity against Mycobacterium abscessus isolate MC958 at day 3 preincubated with 0.1 ug/ml for 3 days by broth microdilution method; in short: as §4
[26] = system: Mycobacteroides abscessus; assay: Antimicrobial activity against Mycobacterium abscessus isolate MC723 at day 7 preincubated with 0.1 ug/ml for 3 days by broth microdilution method; in short: as §2
[27] = system: Mycobacteroides abscessus; assay: Antimicrobial activity against Mycobacterium abscessus isolate MC1082 at day 14 preincubated with 0.1 ug/ml for 3 days by broth microdilution method; in short: as §1
[28] = system: Mycobacteroides abscessus; assay: Antimicrobial activity against Mycobacterium abscessus isolate MC723 at day 14 by broth microdilution method; details: isolate MC723, 336 h; in short: as §2
[29] = system: Mycobacteroides abscessus; assay: Antimicrobial activity against Mycobacterium abscessus isolate MC723 at day 3 preincubated with 0.1 ug/ml for 3 days by broth microdilution method; in short: as §2
[30] = system: Mycobacteroides abscessus; assay: Antimicrobial activity against Mycobacterium abscessus isolate MC723 at day 5 preincubated with 0.1 ug/ml erythromycin for 3 days by broth microdilution method
In short: (§5)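 Clinical M. abscessus isolates were preincubated for 3 days, either in medium alone or in clarithromycin or erythromycin at 0.01 to 1 μg/ml, allowing at least two generations of growth judged by turbidity. The clarithromycin MIC was then determined by CLSI-conforming broth microdilution, with plates read on day 3 and on extended incubation (days 5 to 14).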

[31] = system: Mycolicibacterium smegmatis; assay: Antimicrobial activity against Mycobacterium smegmatis transformed with erm allele Mycobacterium abscessus isolate MC1028 by broth microdilution method
[32] = system: Mycobacteroides abscessus; assay: Antimicrobial activity against Mycobacterium abscessus isolate MAB30 at day 14 by broth microdilution method; details: isolate MAB30, 336 h; in short: as §1
[33] = system: Mycobacteroides abscessus; assay: Antimicrobial activity against Mycobacterium abscessus isolate MC1028 at day 14 preincubated with 0.1 ug/ml for 3 days by broth microdilution method; in short: as §1
[34] = system: Mycobacteroides abscessus; assay: Antimicrobial activity against Mycobacterium abscessus isolate MC720 at day 7 by broth microdilution method; details: isolate MC720, 168 h; in short: as §5
[35] = system: Mycobacteroides abscessus; assay: Antimicrobial activity against Mycobacterium abscessus isolate MC719 at day 14 preincubated with 0.1 ug/ml for 3 days by broth microdilution method; in short: as §2
[36] = system: Mycobacteroides abscessus; assay: Antimicrobial activity against Mycobacterium abscessus isolate MC724 at day 5 by broth microdilution method; details: isolate MC724, 120 h; in short: as §3

**Q.** With `CC[C@H]1OC(=O)[C@H](C)[C@@H](O[C@H]2C[C@@](C)(OC)[C@@H](O)[C@H](C)O2)[C@H](C)[C@@H](O[C@@H]2O[C@H](C)C[C@H](N(C)C)[C@H]2O)[C@](C)(OC)C[C@@H](C)C(=O)[C@H](C)[C@@H](O)[C@]1(C)O` [CLARITHROMYCIN] as the compound, how does the MIC [1] read?
**A.** ≤ 0.5 µg/mL

**Q.** What about the MIC [2] of the same compound?
**A.** > 32 µg/mL

**Q.** And the MIC [3]?
**A.** > 32 µg/mL

**Q.** And the MIC [4]?
**A.** ≤ 0.5 µg/mL

**Q.** What about the MIC [5] of the same compound?
**A.** ≤ 0.5 µg/mL

**Q.** And the MIC [6]?
**A.** ≤ 0.5 µg/mL

**Q.** And the MIC [7]?
**A.** > 32 µg/mL

**Q.** What about the MIC [8] of the same compound?
**A.** > 32 µg/mL

**Q.** And the MIC [9]?
**A.** ≤ 0.5 µg/mL

**Q.** And the MIC [10]?
**A.** 1 µg/mL (≈ 1.34 µM)

**Q.** And the MIC [11]?
**A.** ≤ 0.5 µg/mL

**Q.** What about the MIC [12] of the same compound?
**A.** ≤ 0.5 µg/mL

**Q.** What about the MIC [13] of the same compound?
**A.** ≤ 0.5 µg/mL

**Q.** What about the MIC [14] of the same compound?
**A.** > 32 µg/mL

**Q.** And the MIC [15]?
**A.** > 32 µg/mL

**Q.** What about the MIC [16] of the same compound?
**A.** ≤ 0.5 µg/mL

**Q.** And the MIC [17]?
**A.** ≤ 0.5 µg/mL

**Q.** And the MIC [18]?
**A.** > 32 µg/mL

**Q.** What about the MIC [19] of the same compound?
**A.** > 32 µg/mL

**Q.** And the MIC [20]?
**A.** > 32 µg/mL

**Q.** What about the MIC [21] of the same compound?
**A.** 8 µg/mL (≈ 10.7 µM)

**Q.** And the MIC [22]?
**A.** > 32 µg/mL

**Q.** What about the MIC [23] of the same compound?
**A.** > 32 µg/mL

**Q.** And the MIC [24]?
**A.** ≤ 0.5 µg/mL

**Q.** What about the MIC [25] of the same compound?
**A.** ≤ 0.5 µg/mL

**Q.** What about the MIC [26] of the same compound?
**A.** > 32 µg/mL

**Q.** And the MIC [27]?
**A.** ≤ 0.5 µg/mL

**Q.** And the MIC [28]?
**A.** > 32 µg/mL

**Q.** And the MIC [29]?
**A.** ≤ 0.5 µg/mL

**Q.** What about the MIC [30] of the same compound?
**A.** 4 µg/mL

**Q.** And the MIC [31]?
**A.** ≤ 0.5 µg/mL

**Q.** And the MIC [32]?
**A.** ≤ 0.5 µg/mL

**Q.** And the MIC [33]?
**A.** ≤ 0.5 µg/mL

**Q.** And the MIC [34]?
**A.** 8 µg/mL (≈ 10.7 µM)

**Q.** What about the MIC [35] of the same compound?
**A.** > 32 µg/mL

**Q.** And the MIC [36]?
**A.** 1 µg/mL (≈ 1.34 µM)
